From publication PMC4427841 (British journal of haematology, 2010)
Several values for one entry are separate records, joined by “and”; a condition that tells them apart may be missing. Equal values may be shown once. Entries after “also recorded” stand apart in the source; their conditions may differ.

Legend:
[1] = target: 20S proteasome chymotrypsin-like (CT-L, β5) activity (Homo sapiens, UniProt P28074); assay type: in vivo, CB-17 SCID mice bearing human MM.1S tumors; details: MM1.S, iv, read-out: CT-L proteasome activity inhibition in tumors, tumor, 24h after a single treatment, 0.15 mg/kg i.v.
[2] = system: 20S proteasome CT-L, C-L, and T-L activities; test: Ex vivo 20S proteasome activities; assay type: in vivo, CB-17 SCID mice bearing human MM.1S tumors; details: for inhibition of all three proteasome activities in tumor: approximately
Summary of the method: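 Male CB-17 SCID mice (4-6 wk) carrying s.c. flank MM.1S xenografts (5.0 × 10^6 cells) were dosed i.v. at ∼200-300 mm3 with 0.15 mg/kg once (D1) or three times (D1, D4, D8), or with vehicle (2% DMSO in 5% Solutol). Euthanasia at 10 min, 1, 4, 24h. Homogenates used 20 μg protein in HEPES/EDTA pH 8.0 buffer with 60 μM fluorogenic substrate (Bz-VGR-AMC for T-L) and 0.05% SDS for CT-L/C-L. Reported as % inhibition vs vehicle; mean ± SD, n = 3.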

[3] = system: MM.1S tumors; test: Human plasmacytoma xenograft efficacy study; assay type: in vivo, CB-17 SCID mice; details: 0.15 mg/kg i.v. twice a week for three weeks
Summary of the method: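 Male CB-17 SCID mice (4-6 wk) were given 5.0 × 106 MM.1S cells s.c. in the flank in serum-free RPMI. They then received 0.15 mg/kg i.v. or vehicle (2% DMSO/98% of 5% Solutol) twice weekly for three weeks (D1, D4, D8, D11, D15, D18); n=5 per group. Tumors were measured with calipers every third day, and volume was calculated as V = 0.5 a × b2. Mean ± SD; Student's t test, P < 0.05.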

[4] = Tolerability in efficacy study; assay type: in vivo, CB-17 SCID mice; details: 0.15 mg/kg i.v. twice a week for three weeks
[5] = system: caspase-3 activation / PARP cleavage in xenografted MM.1S tumors; test: In situ detection of apoptosis and immunoblot; assay type: in vivo, CB-17 SCID mice
Summary of the method: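 Xenograft-bearing mice were treated i.v. with 0.15 mg/kg or vehicle twice weekly for three weeks. Tumors were harvested on Day 21, either 3h after the last dose (immunoblot) or at endpoint (IHC). For in situ staining, apoptotic cells were identified by cleaved caspase-3. Tumor lysates (three mice per group) were immunoblotted for PARP, cleaved caspase-3 and GAPDH, using HRP-conjugated secondary antibodies and ECL detection.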

[6] = system: CHOP/GADD153, phospho-eIF2α, Bip, Hsp70 in xenografted MM.1S tumors; test: Immunoblot of ER stress proteins in tumor lysates; assay type: in vivo, CB-17 SCID mice; details: tumors harvested 3h after last dose (Day 21)
[7] = system: Factor VIII-positive cells in xenografted MM.1S tumors; test: IHC Factor VIII staining; assay type: in vivo, CB-17 SCID mice; details: vs vehicle alone, tumors harvested Day 21
Summary of the method: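 Xenograft-bearing mice received vehicle or 0.15 mg/kg i.v. twice weekly for three weeks. MM.1S tumors were harvested 3h after the last dose (Day 21), and paraffin-embedded sections were immunostained for Factor VIII as an angiogenesis marker. The images shown are representative of two mice per treatment.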

[8] = system: proteasome; details: rats, single dose 0.15 mg/kg; ref Chauhan, et al 2005; cited from earlier work
[9] = system: CT-L proteasome activity; details: MTD doses (0.7 mg/m^2), other clinical trials; cited from earlier work
[10] = system: proteasome; details: ref Chauhan, et al 2005; cited from earlier work
[11] = tumors, single dose 0.15 mg/kg i.v.

For `C[C@@]12OC(=O)[C@]1([C@@H](O)[C@@H]1C=CCCC1)NC(=O)[C@@H]2CCCl` [NPI-0052, marizomib], the inhibition at 0.15 mg/kg [1] was 60%, the “time to onset of inhibition of all three proteasome activities” value ([2]; PWB, liver, spleen, lung, kidney, single dose 0.15 mg/kg i.v.) was ≤ 10 min and the “time for proteasome activities to return to baseline” value ([2]; all tissues examined except PWB and tumors, single dose) was ≤ 24 h. For the same molecule, the “inhibition of proteasome activity in brain” value ([2]; brain tissue, any time point after single or three doses, 0.15 mg/kg i.v., 0.15 mg/kg) was “does not inhibit; also recorded: no significant inhibition”, the “time for recovery of all three proteasome activities” value ([2]; liver, kidney, lung, spleen, after three doses) was ≤ 24 h and the “inhibition of all three proteasome activities in most tissues” value ([2]; most tissues, without significant toxicity) was “greater than 70%”. For the same molecule, the “duration of proteasome inhibition” value ([2]; other organs (lung, liver, spleen, kidney)) was < 24 h, the “inhibition of all three proteasome activities in tumor” value ([2]; 24h post single dose) was 25-60% and the “inhibition of all three proteasome activities in tumor” value ([2]; 24h post third dose) was 70-80%. For the same molecule, the “duration of proteasome inhibition” value ([2]; tumors and PWB) was > 24 h, the “inhibition of all three proteasome activities” value ([2]; tumors, PWB and other tissues except brain, within 10 mins following the third dose, 0.15 mg/kg i.v.) was 65-90% and the “time of maximal inhibition of proteasome activities in tumors” value [2, 11] was 24 h. For the same molecule, the “time to onset of inhibition of proteasome activities in tumors” value [2, 11] was ≤ 1 h, the “day on which anti-MM activity (delay in tumor growth) was first evident” value [3] was 7 days and 5 to 7 days and the “tumor growth relative to vehicle-treated control” value [3] was “significantly decreased tumor growth”. For the same molecule, the “toxicity (body weight, overall appearance)” value [4] was “not associated with any toxicity”, the “PARP cleavage in tumor lysates” value ([5]; tumors harvested 3h after last treatment (Day 21)) was “robust cleavage” and the “caspase-3 positive cells in tumor sections” value ([5]; tumors harvested day 21, vs untreated control mice) was “increased numbers of caspase-3 positive cells”. The “endoplasmic stress-response proteins in tumor lysates” value [6] was “upregulation of CHOP/GADD153, phospho-eIF2α, Bip, and Hsp70”, the “Factor VIII-positive cells in tumor sections” value [7] was “dramatically decreased” and the “time for recovery of proteasome inhibition in PWB” value [8] was ≤ 7 days. The “inhibition of CT-L proteasome activity at MTD doses” value [9] was “Complete inhibition” and the “neuropathy or myelosuppression at MTD doses” value [9] was “without evidence of neuropathy or myelosuppression”.

For `CC(C)C[C@H](NC(=O)[C@H](Cc1ccccc1)NC(=O)c1cnccn1)B(O)O` [bortezomib], the “time for recovery of proteasome activity in blood” value [10] is given as ≥ 48 h.
